Data as given in ChEMBL document CHEMBL6177924, “Synthesis and antifungal evaluation of new azole derivatives containing 1,2,3-triazole” (RSC Med Chem, 2025).
Calls of active or inactive are those of the source. No cut-off for these calls is given here.

Key:
Assay type in all cases: functional, organism-based
[1] = tested on: Candida albicans; test: Antifungal activity against Candida albicans SC5314 assessed as inhibition of fungal growth measured after 36 hrs by time-killing curve analysis
Procedure, shortened: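 Log-phase C. albicans at 1×10^5 CFU/mL in SDB, 10 mL cultures with drug (0.27, 0.53, 1.06 µg/mL), fluconazole or no drug. Shaken at 150 r/min, 30 °C. Samples taken at 0, 4, 8, 12, 24, 36 and 48 h for absorbance at 630 nm, triplicate wells. Absorbance plotted against time.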

[2] = tested on: Candida albicans; test: Antifungal activity against Candida albicans assessed as sparse distribution of fungal cells at 0.27 to 1.06 microg/ml measured after 4 to 8 hrs by inverted microscopic analysis; conditions: dose 0.27-1.06 µg/ml, time 4-8 hrs
Procedure, shortened: (§1)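 Hyphae were induced in SD+10% FBS or in Spider medium. Log-phase cells at 1×10^5 CFU/mL final, 1 mL per well in 24-well plates, 3 wells per group. Drug at 0.27, 0.53 or 1.06 µg/mL, fluconazole, or no-drug control. Incubated at 30 °C; hyphal formation observed and photographed by inverted microscope at 4 h and 8 h.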

[3] = tested on: Candida albicans; test: Antifungal activity against Candida albicans assessed as increase in pseudomycelial fungal cells with reduction in mycelial formation at 0.27 to 1.06 microg/ml measured after 8 hrs by inverted microscopic analysis; conditions: dose 0.27-1.06 µg/ml; procedure, shortened: as §1
[4] = tested on: Candida albicans; test: Antifungal activity against Candida albicans assessed as inhibition of yeast state o mycelium state transformation at 0.27 to 1.06 microg/ml measured after 4 to 8 hrs by inverted microscopic analysis; conditions: dose 0.27-1.06 µg/ml, time 4-8 hrs; procedure, shortened: as §1
[5] = tested on: Candida albicans; test: Antifungal activity against Candida albicans assessed as reduction in invasion ability at 0.27 to 1.06 microg/ml measured after 4 to 8 hrs by inverted microscopic analysis; conditions: dose 0.27-1.06 µg/ml, time 4-8 hrs; procedure, shortened: as §1
[6] = tested on: Candida albicans; test: Antibiofilm activity in Candida albicans SC5314 assessed as appearance of yeast form of fungal cells at 0.27 microg/ml measured after 24 hrs by inverted microscopic analysis; conditions: dose 0.27 µg/ml
Procedure, shortened: (§2)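 Log-phase C. albicans in RPMI1640+10% FBS at 1×10^5 CFU/mL allowed to adhere in 24-well plates for 90 min at 30 °C; unattached medium removed. 1 mL medium with drug (0.27, 0.53, 1.06 µg/mL) or without drug added; 24 h at 30 °C. Biofilm stained with crystal violet 30 min, washed 3× with PBS, viewed by inverted microscope.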

[7] = tested on: Candida albicans; test: Antibiofilm activity in Candida albicans SC5314 assessed as sparse distribution of fungal cells at 0.53 microg/ml measured after 24 hrs by inverted microscopic analysis; conditions: dose 0.53 µg/ml; procedure, shortened: as §2
[8] = tested on: Candida albicans; test: Antibiofilm activity in Candida albicans SC5314 assessed as appearance of fungal cells in yeast shape with few mycelia measured after 24 hrs by inverted microscopic analysis; conditions: dose 0.27-1.06 µg/ml; procedure, shortened: as §2
[9] = tested on: Candida albicans; test: Antibiofilm activity in Candida albicans SC5314 assessed as appearance of fungal cells in pseudomycelial shape with few mycelia measured after 24 hrs by inverted microscopic analysis; conditions: dose 0.27-1.06 µg/ml; procedure, shortened: as §2
[10] = tested on: Candida albicans; test: Induction of morphological changes in Candida albicans assessed as absence of intracellular substance at 0.53 microg/ml incubated for 16 to 24 hrs by transmission electron microscopic analysis; conditions: dose 0.53 µg/ml, time 16-24 hrs
Procedure, shortened: (§3)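 C. albicans at 5×10^5 CFU/mL in SDB shaken with drug (0.27, 0.53, 1.06 µg/mL), fluconazole or no drug at 30 °C, 150 r/min, for 16-24 h. Pellets washed with PBS and fixed in cold 3% paraformaldehyde/2.5% glutaraldehyde at 4 °C, then 1% OsO4. Dehydrated in acetone and embedded in Epon-812. 60-90 nm sections stained with uranyl acetate and lead citrate, imaged by TEM.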

[11] = tested on: Candida albicans; test: Induction of morphological changes in Candida albicans assessed as effect on cytoplasmic morphology at 0.53 to 1.06 microg/ml incubated for 16 to 24 hrs by transmission electron microscopic analysis; conditions: dose 0.53-1.06 µg/ml, time 16-24 hrs; procedure, shortened: as §3

O=C(Cn1cc(COC(Cn2ccnc2)c2ccc(Cl)cc2Cl)nn1)c1ccc2ccccc2c1 (stereo unspecified)
Activity [1]: Dose-dependent-effect | Activity [2]: Active | Activity [3]: Active | Activity [4]: Active; Better Than That Of Fluconazole Group | Activity [5]: Active; Better Than That Of Fluconazole Group | Activity [6]: Active | Activity [7]: Active | Activity [8]: Dose-dependent-effect | Activity [9]: Dose-dependent-effect | Activity [10]: Active | Activity [11]: Active
